# Source: PubChem BioAssay (several laboratories)
# A selection: hits, their analogues and other compounds. The true share with any hit is near 2.8%.
# Yeast life ext – compounds extending yeast replicative lifespan, primary screen, S. cerevisiae, OD615; S. cerevisiae growth with nicotinamide; deaD strain in restrictive glucose medium; inhibition of the nicotinamide effect, % at 10 µM; actives 0.68% (n = 130,000);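 active = inhibition above a set limit, placed 3 SD over the median of all compounds, cut at about 26% in these data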;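 also: 0% = nicotinamide-treated wells and 100% = cells grown without nicotinamide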
#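 System: DeaD-strain S. cerevisiae / Buffer or medium: CSMM-D, restrictive glucose (dextrose) synthetic minimal medium / Probe or stimulus: nicotinamide, 1.5 mM, co-present with compound / Compound: one concentration, 10 µM, DMSO 0.25% / Incubation: 48 h compound exposure at 30 °C, humidified / Technique: optical density (absorbance) at 615 nm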
# bCat KO growth – primary screen for growth suppressors in beta-catenin knockout HCT116 cells (colon tumor, human). actives 1.5% (n = 140,000). viability, % at 10 µM. HCT116 beta-catenin knockout viability, CellTiter-Glo, 60 h; stronger effect = lower value;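 active = viability at or under a set limit, the compound median less 4 SD, cut at about 6% in these data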;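 also: 0% = Hyamine 1622 control at 20 µM and 100% = untreated cell control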
# sdo1 growth – growth rescue of sdo1-depleted yeast, primary screen, S. cerevisiae, bone marrow failure model | S. cerevisiae sdo1-depleted JHY4D growth rescue, OD600 30 h; stronger effect = higher value; pdr5 snq2 efflux-pump mutant strain | z-score at 10 µM | actives 0.21% (n = 140,000) | AID 817, 2007;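 active = z-score above 3 at both the 24 hr and the 30 hr optical density reads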;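 also: z-score against mean and SD of all compound wells on the same plate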
# BB579 growth dn – growth inhibitors of yeast BB579 in restrictive medium, primary screen, yeast lifespan-shortening project, S. cerevisiae | OD615, 48 h | inhibition, % at 10 µM | actives 0.51% (n = 140,000) | AID 804, 2007;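 active = inhibition above a set limit, 3 SD over the mean compound inhibition, cut at about 44% in these data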
#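 Assay system: S. cerevisiae DeaD strain BB579 yeast. Medium: CSMM-D restrictive synthetic medium containing dextrose (glucose). Times: 4 h cell preincubation, 48 h compound exposure, 30 °C humidified. Signal: OD615 turbidity measurement. Benchmarks: positive control amphotericin B 10 µg/mL.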
# HCT116 PTEN-null – growth suppression of PTEN-null HCT116, primary screen, cell-based, CellTiter-Glo; actives 1.2% (n = 140,000); viability, % at 10 µM; HCT116 PTEN-null viability, 60 h; stronger effect = lower value;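 active = viability at or below a set limit, 4 SD under the median of all tested compounds, cut at about 3.7% in these data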;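 also: PTEN knockout HCT116 line with beta catenin targeted HCT116 as companion control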
# * = called active by the depositor; / = no result given.
SMILES,Yeast life ext,bCat KO growth,sdo1 growth,BB579 growth dn,HCT116 PTEN-null
Cc1ccc(/C=C/C(=O)Nc2ccccc2C(N)=O)cc1,-2,55,0.08,-8,71
O=C(Nc1ccc(NC(=O)c2sc3ccccc3c2Cl)cc1)c1ccco1,3,1.4*,-0.98,-20,1.5*
Nc1nc(SCC(=O)NC2CCCCCC2)[nH]c(=O)c1-c1ccccc1,-3,96,1.5,-21,92
CC(C)N1C/C(=C/c2ccsc2)C(=O)/C(=C/c2ccsc2)C1,15,2.6*,-0.87,-30,1.5*
O=c1oc2ccccc2cc1-c1cn2cccnc2n1,-19,77,0.26,53*,78
O=C(CCCn1c(=O)[nH]c2cc(Cl)ccc2c1=O)NCCCN1CCCC1,2,96,1.4,-1,99
Cc1cc(C)c(C(=O)/C=C/c2cccc3ccccc23)c(=O)[nH]1,-3,1.5*,-0.28,-30,2.3*
Cc1ccc(C(=O)Nc2ccc3cn[nH]c3c2)cc1S(=O)(=O)N1CCCCC1,-7,73,-0.57,0,61
COc1ccc(-c2nc3oc4cc(OC)ccc4c(=O)c3c(=O)n2Cc2ccco2)cc1,27*,87,-2.4,-13,80
Cc1cc2cc(C)c3nnc(SCC(=O)Nc4ccc(S(=O)(=O)N5CCCCC5)cc4)n3c2cc1C,0,37,-0.79,5,16
COc1cc2c(cc1OC)CN(c1ccc(-c3ccccc3OC)nn1)CC2,-21,2.7*,-0.66,-63,7
Cc1ccc2c(c1)N(C(=O)NC1CCCCC1)C(C)(C)CC2C (stereo not drawn),8,103,0.55,-27,112
S=C(Cc1cccnc1)N1CCOCC1,0,89,0.61,-26,93
CCOC(=O)c1nn(-c2cccc(C)c2)c2nc(-c3ccccc3)c(C#N)c(=O)n12,-3,85,0.2,7,85
Nc1nc(SCc2nc(-c3ccccc3)no2)[nH]c(=O)c1-c1ccccc1,-10,94,0.13,-30,84
COc1cc2c(cc1NC(=O)c1cccc(S(=O)(=O)N(C)C)c1)oc1ccccc12,-2,76,-0.07,-47,73
COc1cccc(N(C(=O)CCl)C(C(=O)NCCc2ccccc2)c2cccs2)c1 (stereo not drawn),5,2.4*,-0.56,-32,1.2*
Cc1ccc2nc(-c3ccncc3)cc(-c3ccccc3)c2c1,-22,92,-1,3,79
CC(C)Oc1ccc(CC2CCC(=O)N(C)C2=O)cc1 (stereo not drawn),-1,100,0.63,-29,97
CCC(=Nc1ccc(Cc2ccncc2)cc1)c1c(O)n(C)c(=O)n(C)c1=O,27*,52,0.97,-24,58
Cc1cc(NC(=O)COC(=O)c2oc3c(Cl)cccc3c2C)no1,0,92,-0.44,-17,94
O=C(NCc1ccccn1)c1ccc(COc2ccc(Cl)cc2)o1,-15,4.3*,-0.26,-37,6
C=CCOC(=O)C(C#N)c1nc2ccccc2nc1N1CCN(c2ccccc2OC)CC1 (stereo not drawn),0,76,-1.5,-43,71
Cc1cc(C)c2c(N)c3cccc(C)c3nc2n1,-2,2.5*,0.78,-1,2.5*
CCc1ccc(-c2cc(C(=O)N3N=C(C(F)F)CC3(O)C(F)F)c3ccccc3n2)cc1 (stereo not drawn),-15,7,-2.7,-22,3.5*
SMILES,Yeast life ext,bCat KO growth,sdo1 growth,BB579 growth dn,HCT116 PTEN-null
CCOC(=O)c1cnc2c(C)c(-c3ccccc3)[nH]n2c1=O,2,97,0.18,-3,92
COc1ccc(/C=N/Nc2cc(C)nc(-n3nc(C)cc3C)n2)c(OC)c1,-10,2.6*,-0.86,-22,2.4*
CC(=O)NC1C(=O)N(C)c2ccc(Br)cc21 (stereo not drawn),-13,91,0.48,22,83
CCOC(=O)/C(=C/c1ccc(F)cc1)NC(C)=O,6,95,1.1,-21,92
CCO/C=C1/C(=O)N(Cc2ccccc2)C(=O)c2ccccc21,32*,90,0.96,13,102
Cc1ccc(NC(=O)COc2ccccc2CNC(C)(C)CC(C)(C)C)cc1,-5,1.4*,-1.1,-9,1.8*
O=C(N/N=C/c1ccccn1)c1ccc(Br)cc1,-6,3.6*,-0.34,-9,3.6*
CCOc1cc(/C=N/Nc2ccccc2Cl)ccc1OCC(=O)O,-9,83,-2.1,96*,94
O=C(O)COc1ccc2occ(C(=O)c3ccccc3)c2c1,-14,102,0.12,-2,113
CN(C)CCCN1C(=O)c2cccc3c([N+](=O)[O-])ccc(c23)C1=O,2,1.4*,-2.1,-13,1.6*
Cc1sc2ncnc(SCC(=O)N3c4ccccc4Sc4ccc(Cl)cc43)c2c1C,-2,75,0.28,-33,86
Cc1oc(=O)c(NC(=O)c2cccc(Cl)c2)cc1C(=O)c1ccccc1,9,76,-1.5,-56,48
O=C(Nc1ccc(Cl)cc1)Nc1ccc(N2CCCC2)c(S(=O)(=O)Nc2ccccc2Cl)c1,8,1.9*,-0.46,-20,1.8*
CCOc1ccccc1N(C(=O)Nc1ccc(Cl)cc1)C1=NCCS1,-4,89,0.38,-5,93
Nc1c(C(=O)NCCN2CCOCC2)c2nc3ccccc3nc2n1CCc1ccccc1F,-5,3.6*,-1.9,-45,3.8*
Cc1cc(NS(=O)(=O)c2ccccc2)c([N+](=O)[O-])cc1C,19,88,-0.59,-39,90
Cc1cc(C)n(-c2nc(NCc3cccnc3)c3c4c(sc3n2)COC(C)(C)C4)n1,-22,4.5*,0.28,-17,8
CCCCN1C[C@H](O)[C@@H](O)[C@H](O)[C@H]1CO,2,1.0*,-0.69,-2,1.2*
O=[N+]([O-])c1cc2oc3c(c2c(C=NCc2ccccc2)c1O)CCCC3,69*,97,-0.43,7,95
COc1ccc(Cl)cc1N1C(=O)/C(=C\c2sccc2C)N=C1SCC(=O)NC1CC1,-17,62,-0.53,-41,74
CC1(C)CC(=NOC(=O)c2ccccc2)CC(C)(C)N1O,-6,94,-0.05,74*,97
COc1cccc(-c2nn(-c3ccccc3)cc2/C=C\C(=O)c2cccs2)c1,-3,10,-0.89,-8,10
O=C1c2ccccc2NC(c2ccc(-c3cccc([N+](=O)[O-])c3)o2)N1O (stereo not drawn),2,12,0.08,27,10
